The results in this text go back to ChEMBL document CHEMBL1144084, “Semisynthesis and cytotoxicity of styryl-lactone derivatives” (J Nat Prod, 1999).

The subject of assay [1] is L1210. The experiment in a line: Cell cycle arrest in mouse L1210 cells by accumulation at G2M phase after 21 hrs relative to control. The class given is functional. An outline of the steps:
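L-1210 cells incubated 21 h at 37 °C with various drug concentrations, fixed in 70% EtOH (v/v), washed, then stained 30 min at 20 °C in PBS with 100 µg/mL RNAse and 25 µg/mL propidium iodide. Value is percentage of cells accumulated in G2 + M phase after 21 h versus untreated control.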

In assay [2] the test system is L1210. The experiment in a line: Cytotoxicity against mouse L1210 cells after 48 hrs by MTT assay. The class given is functional, cell-based. The note with it: L1210, 48 h. The method, boiled down:
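Cells grown in RPMI 1640 with 10% fetal calf serum, 2 mM L-glutamine, penicillin/streptomycin and 10 mM Hepes (pH 7.4), exposed 48 h to graded drug concentrations. Read-out by microculture tetrazolium assay. IC50 is the concentration lowering optical density by 50% relative to untreated controls.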

SMILES strings stand for the structures. In brackets after ≈: the same amount, converted by molar mass. Activity calls are given as the source filed them. The calls are words filed in the database; no cut-off is given here.

As usually defined, the IC50 is the concentration that inhibits the measured activity by half. A lower IC50 goes with higher potency. For the molecule `CO[C@H]1[C@@H](O)[C@H](O)[C@@H](c2ccccc2)OC(=O)C[C@H]1OC`, the result in assay [1] was inactive. 5.2 mg/L (≈ 17.5 µM) corresponded to half-maximal inhibition in assay [2] (IC50).
Turning to `O=C1C=C[C@@H]2O[C@H](c3ccccc3)[C@@H](O)[C@@H]2O1` [ALTHOLACTONE], in assay [1], the Activity was determined as 35%. This molecule gave an IC50 in assay [2] of 2.9 mg/L (≈ 12.5 µM).
The matching figures for `O=C1C=C[C@@H]2O[C@H](c3c([N+](=O)[O-])cccc3[N+](=O)[O-])[C@@H](O)[C@@H]2O1`: “inactive” and 5 mg/L (≈ 15.5 µM).
With `O=C1C[C@@H](Cl)[C@@H]2O[C@H](c3ccccc3)[C@@H](O)[C@@H]2O1`, the Activity in assay [1] was 35%. The half-inhibitory concentration (IC50) in assay [2] was 3.7 mg/L (≈ 13.8 µM).
For the molecule `O=C1C=C[C@@H]2O[C@H](c3ccc([N+](=O)[O-])cc3)[C@@H](O)[C@@H]2O1`, the Activity in assay [1] came to 35%. Moreover, the midpoint of inhibition in assay [2], the IC50, lay at 3.2 mg/L (≈ 11.5 µM).
